Results published in ChEMBL document CHEMBL1129493 (J Med Chem, 1996).
Values after ≈ are worked out from the molar mass of the structure shown. Active and inactive are the calls of the source.

Key:
Dihydrofolate reductase [1] = target: T1, Dihydrofolate reductase (Candida albicans, UniProt P22906); test: Inhibition of Dihydrofolate reductase enzyme from Candida albicans
T1 sequence (P22906 whole entry): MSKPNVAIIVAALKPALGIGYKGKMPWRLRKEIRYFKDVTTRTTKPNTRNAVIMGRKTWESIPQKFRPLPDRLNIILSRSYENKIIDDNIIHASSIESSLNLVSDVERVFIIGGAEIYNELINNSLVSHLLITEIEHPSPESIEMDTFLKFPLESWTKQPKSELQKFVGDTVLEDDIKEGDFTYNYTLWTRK

Dihydrofolate reductase [2] = target: T2, Dihydrofolate reductase (Homo sapiens, UniProt P00374); test: Inhibition of human recombinant Dihydrofolate reductase enzyme
T2 sequence (P00374 whole entry): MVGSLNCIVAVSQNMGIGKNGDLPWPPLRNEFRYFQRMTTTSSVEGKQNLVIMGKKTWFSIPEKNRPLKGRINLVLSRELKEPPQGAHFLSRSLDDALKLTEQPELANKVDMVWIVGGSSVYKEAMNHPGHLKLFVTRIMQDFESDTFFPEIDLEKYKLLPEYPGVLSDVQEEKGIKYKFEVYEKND

Candida albicans = test: Minimum inhibitory concentration evaluated against Candida albicans; assay type: functional
HCT-8 [3] = test: Activity was evaluated against HCT-8 tumor cells; assay type: functional, cell-based; conditions: Homo sapiens
Method in brief: (§1)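 Cytotoxicity was read by MTT dye reduction for suspension cultures or sulforhodamine B for monolayer cultures. For reversal of multidrug resistance, reserpine was added as reversing agent ([…] as printed).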

Mus musculus [4] = test: Effect on life span of mice with intracranially implanted P388 Leukemic cells; assay type: functional
Method in brief: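 CDF-1 female mice (18–20 g, 5 or 8/group); P388 leukemia, maintained by in vivo serial passage, implanted intracranially at 1 × 10^5 cells. Treatment started 24 h later; test agents suspended in 0.5% carboxymethyl cellulose plus 1% Tween 80, given sc or ip qd × 10. Read-out was percent increase in life span versus controls.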

[5] = Cytotoxic activity was evaluated against Daoy tumor cells; assay type: functional, cell-based; conditions: Homo sapiens; method in brief: as §1
P388 [6] = test: Cytotoxic activity was evaluated against P388D1 tumor cells; assay type: functional, cell-based; conditions: Mus musculus; method in brief: as §1
[7] = Relative concentration of compound in brain compared to concentration in plasma (0.4 ug/mL) at the time of tissue collection from mice; relative concentration; assay type: ADME, organism-based; conditions: mouse, read-out: Activity
Mus musculus [8] = organism: Mus musculus; test: Effect on Candida albicans nephritis and Meningitis in Immunosuppressed Mice kidney; assay type: functional
Method in brief: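 Immunosuppressed CD-1 female mice (10/group) given cyclophosphamide ip, 160 and 40 mg/kg on days -4 and -1; C. albicans 5 × 10^4 cfu/mouse iv via lateral tail vein. Sc dosing of 20 or 50 mg/kg in sesame oil at 3, 7, 24, 30 h post-inoculation; sulfamethoxazole 200 mg/kg ip in D5W given 1 h before each dose. Kidney and brain cultured at 48 h; log cfu/g tissue.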

Mus musculus [9] = test: Effect on life span of mice with intraperitoneally implanted P388 Leukemic cells; assay type: functional
Method in brief: (§2)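 CDF-1 female mice (18–20 g, 5 or 8/group); P388 or P388/ADR cells implanted ip at 1 × 10^6 cells. Dosing began 24 h later; agents suspended in 0.5% carboxymethyl cellulose plus 1% Tween 80, given sc or ip qd × 10. Read-out was percent increase in life span.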

[10] = Cytotoxic activity was evaluated against L tumor cells; assay type: functional, cell-based; conditions: Mus musculus; method in brief: as §1
U-87 MG = test: Cytotoxic activity was evaluated against U87MG tumor cells; assay type: functional, cell-based, U-87MG ATCC; conditions: Homo sapiens; method in brief: as §1
A549 = test: Cytotoxic activity evaluated against A549 tumor cells; conditions: Homo sapiens
P388 [11] = test: Cytotoxic Activity was evaluated against P388D1 cells; assay type: functional, Mus musculus; method in brief: as §1
MCF7 [12] = test: Cytotoxic activity was evaluated against MCF-7 cells; assay type: functional, Homo sapiens; method in brief: as §1
KB 3-1 = test: Cytotoxic activity was evaluated against KB3-1 cells; assay type: functional, Homo sapiens; method in brief: as §1
KB [13] = test: Cytotoxic activity was evaluated against KBV-1 cells in presence of reserpine; assay type: functional, Homo sapiens; method in brief: as §1
P388 [14] = test: Cytotoxic activity was evaluated against P388D1/ADR cells; assay type: functional, Mus musculus; method in brief: as §1
KB [15] = test: Cytotoxic activity was evaluated against KBV-1 cells; assay type: functional, Homo sapiens; method in brief: as §1
P388 [16] = test: Cytotoxic activity was evaluated against P388/ADR + reserpine cells; assay type: functional, Mus musculus; method in brief: as §1
MCF7 [17] = test: Cytotoxic activity was evaluated against MCF-7/ADR cells; assay type: functional, Homo sapiens; method in brief: as §1
MCF7 [18] = test: Cytotoxic activity was evaluated against MCF-7/ADR+Reserpine cells; assay type: functional, Homo sapiens; method in brief: as §1
Mus musculus [19] = organism: Mus musculus
Mus musculus [20] = organism: Mus musculus; test: Effect on Pneumocystis carinii pneumonia in SCID mice in presence of leucovorin; assay type: functional
Method in brief: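 SCID mice (10-11/group) were dosed prophylactically once daily from day 1 postinfection, 42 doses. Test drug in D5W was given ip, then leucovorin 12 mg/kg sc 30 min later. Trimethoprim 50 mg/kg plus sulfamethoxazole 250 mg/kg was given orally, and controls received D5W ip and sc. Lung impression smears were taken 24 h after the last dose and stained by immunofluorescence. Infection was scored 0-4 semilogarithmically, reported as mean ± SEM and as infected/total mice.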

HCT-8 [21] = test: Cytotoxic Activity was evaluated against HCT-8 tumor cells; assay type: functional, cell-based; conditions: Homo sapiens; method in brief: as §1
D54 cell line = test: Cytotoxic Activity was evaluated against D54 tumor cells; assay type: functional, cell-based; conditions: Homo sapiens; method in brief: as §1
Mus musculus [22] = organism: Mus musculus; test: Number of mice infected to that of total number of mice ([…]/[…]); assay type: functional, organism-based
Mus musculus [23] = test: Effect on life span of mice with intraperitoneally implanted P388/ADR Leukemic cells; assay type: functional; method in brief: as §2
NCI-H460 = test: Cytotoxic Activity was evaluated against H460 tumor cells; assay type: functional, cell-based; conditions: Homo sapiens; method in brief: as §1
U373 MG = test: Cytotoxic activity was evaluated against U373MG tumor cells; assay type: functional, cell-based, U-373MG ATCC; conditions: Homo sapiens; method in brief: as §1
Vero = test: Cytotoxic Activity was evaluated against Vero tumor cells; assay type: functional, cell-based; conditions: Chlorocebus sabaeus; method in brief: as §1

| Ki (Dihydrofolate reductase [1]) [nM] | Ki (Dihydrofolate reductase [2]) [nM] | MIC (Candida albicans) [µg/mL] | IC50 (HCT-8 [3]) [nM] | SMILES | also measured |
| --- | --- | --- | --- | --- | --- |
| 0.16 | 0.01 | 0.05 (≈ 0.207 µM) |  | CC(C)c1cc2c(ccc3nc(N)nc(N)c32)[nH]1 |  |
|  |  | > 0.1 | 1.3 | CCc1cc2c3c(N)nc(N)nc3ccc2n1C(C)(C)C |  |
| 1.3 | 0.029 | 0.1 (≈ 0.414 µM) | 8 | CCc1cc2c3c(N)nc(N)nc3ccc2n1C |  |
|  | 0.087 | 0.1 (≈ 0.44 µM) | 85 | Cc1cc2c3c(N)nc(N)nc3ccc2n1C |  |
|  |  |  |  | CC[C@]1(O)C[C@@H]2CN(CCc3c([nH]c4ccccc34)[C@@](C(=O)OC)(c3cc4c(cc3OC)N(C)[C@H]3[C@@](O)(C(=O)OC)[C@H](OC(C)=O)[C@]5(CC)C=CCN6CC[C@]43[C@@H]65)C2)C1 [VINBLASTINE] | Relative IC50 (P388 [11]): 1; Relative IC50 (MCF7 [12]): 1; Relative IC50 (KB 3-1): 1; Relative IC50 (KB [13]): 1.3; Relative IC50 (P388 [14]): 19 nM; Relative IC50 (KB [15]): 2000; Relative IC50 (P388 [16]): 0.2 nM; Relative IC50 (MCF7 [17]): 17500; Relative IC50 (MCF7 [18]): 0.5 |
|  |  |  |  | COc1cc(Cc2cnc(N)nc2N)cc(OC)c1OC | No. of mice infected /total (Mus musculus [19]): Partially active |
| 0.0071 | 0.0004 | 0.025 (≈ 0.0882 µM) | 2.1 | CCC(C)(C)n1c(C)cc2c3c(N)nc(N)nc3ccc21 |  |
| < 0.11 | 0.0004 | > 0.1 | 4.4 | CCCc1cc2c3c(N)nc(N)nc3ccc2n1C(CC)CC |  |
| 0.38 |  | > 0.1 | 52 | CCCCc1cc2c3c(N)nc(N)nc3ccc2n1C(C)(C)C |  |
| < 0.05 | 0.0001 | > 0.1 | 0.75 | CCC(CC)n1c(C(C)C)cc2c3c(N)nc(N)nc3ccc21 |  |
| < 0.05 | 0.0001 | 0.1 (≈ 0.353 µM) | 0.82 | CCc1cc2c3c(N)nc(N)nc3ccc2n1C(C)CC (configuration not stated) |  |

| SMILES | Ki (Dihydrofolate reductase [1]) [nM] | Ki (Dihydrofolate reductase [2]) [nM] | MIC (Candida albicans) [µg/mL] | IC50 (HCT-8 [3]) [nM] | also measured |
| --- | --- | --- | --- | --- | --- |
| CCC(CC)n1ccc2c3c(N)nc(N)nc3ccc21 | 0.22 | 0.0045 | 0.001 (≈ 0.00371 µM) | 6 | Increase in life-span (Mus musculus [4]): 55%; IC50 [5]: 80 nM; IC50 (P388 [6]): 4.5 nM; Kp [7]: 10; Log cfu/g of tissue (Mus musculus [8]): 6; Increase in life-span (Mus musculus [9]): 80%; IC50 [10]: 2.2 nM; IC50 (U-87 MG): 8 nM; IC50 (A549): 10 nM |
| COc1ccc(OC)c(Cc2cnc3nc(N)nc(N)c3c2C)c1 [PIRITREXIM] | 1.9 | 0.025 | > 10 |  | Increase in life-span (Mus musculus [4]): 0%; IC50 [5]: 70 nM; Infection score (Mus musculus [20]): 3.27; IC50 (P388 [6]): 21 nM; IC50 (HCT-8 [21]): 68 nM; IC50 (D54 cell line): 230 nM; Increase in life-span (Mus musculus [9]): 40%; No. of mice infected /total (Mus musculus [22]): Number of mice infected to that of total number of mice ([…]/[…]); IC50 [10]: 76 nM; Increase in life-span (Mus musculus [23]): -5%; IC50 (NCI-H460): 260 nM; IC50 (U-87 MG): 48 nM; IC50 (U373 MG): 55 nM; IC50 (A549): 24 nM; IC50 (Vero): 30 nM |
